Tests used:
[1] = molecular target: T1, Norepinephrine transporter (Rattus norvegicus, UniProt Q9WTR4); experiment: Reuptake inhibitory activity against NE transporter; assay type: functional
[2] = molecular target: T2, Sodium-dependent serotonin transporter (Rattus norvegicus, UniProt P31652); experiment: Reuptake inhibitory activity against Serotonin transporter
Procedure, shortened: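 [³H]5-HT uptake in crude synaptosomes from rat whole brain minus caudate, in Krebs phosphate buffer pH 7.4 with 1 mg/mL ascorbic acid and 50 μM pargyline. Stopped after 30 min by Tris-HCl/NaCl wash buffer and rapid GF/B filtration. Run twice, each in triplicate.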

[3] = molecular target: T2, Sodium-dependent serotonin transporter; experiment: (§1) Displacement of [125I]RTI-55 from serotonin transporter of frozen rat caudate membranes; assay type: cell membranes, Membrane
Procedure, shortened: (§2)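 Rat caudate membranes as stated in the lines. For NET binding, 5 mM KCl and 300 mM NaCl were added. Radioligand was in protease inhibitors (chymostatin, leupeptin, EDTA, EGTA). Ended by filtration over PEI-presoaked GF/B filters; Ki derived.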

[4] = molecular target: T1, Norepinephrine transporter; experiment: Displacement of from norepinephrine transporter of frozen rat caudate membranes; assay type: cell membranes, Membrane; procedure, shortened: as §2
[5] = molecular target: T3, Sodium-dependent dopamine transporter (Rattus norvegicus, UniProt P23977); experiment: Reuptake inhibitory activity against dopamine DA transporter
T3 sequence (P23977 whole entry): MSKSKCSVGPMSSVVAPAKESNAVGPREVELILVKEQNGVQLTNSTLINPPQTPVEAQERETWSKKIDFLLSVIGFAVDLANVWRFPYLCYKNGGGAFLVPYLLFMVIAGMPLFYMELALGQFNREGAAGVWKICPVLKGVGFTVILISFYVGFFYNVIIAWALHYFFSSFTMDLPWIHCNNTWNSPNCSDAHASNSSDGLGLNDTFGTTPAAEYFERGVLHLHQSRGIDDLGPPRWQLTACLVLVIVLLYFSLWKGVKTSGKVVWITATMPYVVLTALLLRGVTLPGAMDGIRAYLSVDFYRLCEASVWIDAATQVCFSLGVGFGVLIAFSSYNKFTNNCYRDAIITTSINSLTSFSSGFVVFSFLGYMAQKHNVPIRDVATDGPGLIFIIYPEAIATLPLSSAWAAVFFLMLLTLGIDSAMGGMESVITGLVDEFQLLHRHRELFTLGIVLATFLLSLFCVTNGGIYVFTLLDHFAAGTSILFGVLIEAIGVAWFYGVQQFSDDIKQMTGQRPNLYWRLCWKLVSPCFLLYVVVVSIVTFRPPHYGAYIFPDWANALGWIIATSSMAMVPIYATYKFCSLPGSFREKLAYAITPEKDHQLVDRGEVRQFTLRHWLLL

[6] = molecular target: T3, Sodium-dependent dopamine transporter; experiment: Binding affinity for DA transporter using [125I]RTI-55 in frozen rat caudate membranes; assay type: cell membranes; procedure, shortened: as §2
[7] = molecular target: T2, Sodium-dependent serotonin transporter; experiment: as §1; assay type: cell membranes, Membrane; remark: listed apart in the source
Procedure, shortened: as §2, with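 “lines. Incubated 18–24 h at 4 °C to equilibrium with radioligand and test drug in 55.2 mM sodium phosphate buffer, pH 7.4, with 1 mg/mL BSA.” for “lines.”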

T2 sequence (P31652 whole entry): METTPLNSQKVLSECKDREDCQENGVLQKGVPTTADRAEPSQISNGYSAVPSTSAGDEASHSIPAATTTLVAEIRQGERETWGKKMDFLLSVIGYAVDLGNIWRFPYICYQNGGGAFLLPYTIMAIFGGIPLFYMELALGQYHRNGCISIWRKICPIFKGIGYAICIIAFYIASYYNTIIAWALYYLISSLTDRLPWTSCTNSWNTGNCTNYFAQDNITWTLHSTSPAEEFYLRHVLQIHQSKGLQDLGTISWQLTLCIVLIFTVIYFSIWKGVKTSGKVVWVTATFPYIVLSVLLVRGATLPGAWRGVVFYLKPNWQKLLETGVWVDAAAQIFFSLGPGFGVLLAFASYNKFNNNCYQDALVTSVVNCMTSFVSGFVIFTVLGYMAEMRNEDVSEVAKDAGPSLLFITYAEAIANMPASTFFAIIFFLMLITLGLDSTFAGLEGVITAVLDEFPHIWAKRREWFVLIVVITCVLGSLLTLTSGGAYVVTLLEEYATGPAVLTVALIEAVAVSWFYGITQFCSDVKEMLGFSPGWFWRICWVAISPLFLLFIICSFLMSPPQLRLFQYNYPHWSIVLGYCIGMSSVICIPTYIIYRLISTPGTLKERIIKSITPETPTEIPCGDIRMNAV
T1 sequence (Q9WTR4 whole entry): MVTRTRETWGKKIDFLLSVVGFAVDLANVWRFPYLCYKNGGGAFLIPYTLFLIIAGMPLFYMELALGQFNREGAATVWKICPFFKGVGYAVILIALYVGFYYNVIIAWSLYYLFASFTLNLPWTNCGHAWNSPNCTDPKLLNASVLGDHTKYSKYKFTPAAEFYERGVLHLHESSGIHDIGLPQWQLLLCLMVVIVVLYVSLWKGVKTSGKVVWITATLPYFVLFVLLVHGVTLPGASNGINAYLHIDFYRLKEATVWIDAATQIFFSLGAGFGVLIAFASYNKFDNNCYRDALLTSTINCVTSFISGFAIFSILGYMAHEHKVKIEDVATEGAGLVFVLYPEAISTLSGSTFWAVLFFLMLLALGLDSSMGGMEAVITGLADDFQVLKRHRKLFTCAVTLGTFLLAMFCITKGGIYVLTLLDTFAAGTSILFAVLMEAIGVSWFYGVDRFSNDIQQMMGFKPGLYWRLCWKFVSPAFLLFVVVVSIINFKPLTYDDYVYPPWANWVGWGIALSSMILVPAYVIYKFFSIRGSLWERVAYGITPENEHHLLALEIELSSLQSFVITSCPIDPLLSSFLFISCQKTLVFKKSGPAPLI

Compound	Ki [1]	Ki [2]	Ki [3]	Ki [4]	Ki [5]	Ki [6]	Ki [7]
CN[C@@H]1C[C@@H](c2ccc(Cl)c(Cl)c2)c2ccc(OC)cc21	34 nM	19 nM	0.7 nM	7 nM	12 nM	9 nM	–
CN[C@H]1C[C@H](c2ccc(Cl)c(Cl)c2)c2ccc(OC)cc21	650 nM	109 nM	–	820 nM	600 nM	600 nM	51 nM
CNC1CC(c2ccc(Cl)c(Cl)c2)c2ccc(OC)cc21 (cis isomer)	–	–	–	170 nM	–	96 nM	0.3 nM
CCN(CC)C1CC(c2ccc(Cl)c(Cl)c2)c2ccc(OC)cc21 (cis isomer)	–	–	26 nM	> 4700 nM	–	1310 nM	–
CNC1CC(c2ccc(Cl)c(Cl)c2)c2ccc(OC)cc21 (trans isomer)	–	–	1.1 nM	15 nM	–	12 nM	–
CNC1CC(c2ccc(Cl)c(Cl)c2)c2ccc(O)cc21 (trans isomer)	–	–	3 nM	24 nM	–	11 nM	–
CCN(CC)C1CC(c2ccc(Cl)c(Cl)c2)c2ccc(O)cc21 (trans isomer)	–	–	0.7 nM	1330 nM	–	40 nM	–
CCN(CC)C1CC(c2ccc(Cl)c(Cl)c2)c2ccc(OC)cc21 (trans isomer)	–	–	1.3 nM	1010 nM	–	140 nM	–

From ChEMBL document CHEMBL1148277, “Synthesis and pharmacological evaluation of 3-(3,4-dichlorophenyl)-1-indanamine derivatives as nonselective ligands for biogenic amine transporters” (J Med Chem, 2004)
